A word on the IC50: it is the concentration that gives 50% inhibition.

Data set [1] addresses T1, Indoleamine 2,3-dioxygenase 1 (Homo sapiens, UniProt P14902).
Data set [2] addresses Indoleamine 2,3-dioxygenase 1 (Mus musculus, UniProt P28776). Put plainly: Inhibition of mouse recombinant IDO expressed in mouse P815B cells assessed as blockade of tryptophan degradation by HPLC. It counts as cell-based.
For data set [3], the target named is Tryptophan 2,3-dioxygenase (Mus musculus, UniProt P48776). Put plainly: Inhibition of mouse recombinant TDO expressed in mouse P815B cells assessed as blockade of tryptophan degradation by HPLC. In kind it is cell-based.
Chain of Tryptophan 2,3-dioxygenase (P48776 whole entry): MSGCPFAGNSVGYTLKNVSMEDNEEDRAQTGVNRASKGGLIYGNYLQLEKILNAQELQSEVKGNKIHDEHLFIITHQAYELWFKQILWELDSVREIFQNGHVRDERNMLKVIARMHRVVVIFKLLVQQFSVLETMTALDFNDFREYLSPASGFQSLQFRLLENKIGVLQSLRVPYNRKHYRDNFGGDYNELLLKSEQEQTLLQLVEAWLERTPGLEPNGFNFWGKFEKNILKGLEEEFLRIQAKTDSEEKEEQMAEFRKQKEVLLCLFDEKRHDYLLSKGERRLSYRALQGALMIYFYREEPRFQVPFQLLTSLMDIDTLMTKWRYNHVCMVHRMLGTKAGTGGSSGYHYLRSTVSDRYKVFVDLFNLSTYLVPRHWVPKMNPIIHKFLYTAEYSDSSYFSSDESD
Data set [4] in a line: (§1) Cytotoxicity against HEK293 cells expressing human recombinant IDO by MTT assay. In kind it is cell-based. The following applies: human, HEK293 cells expressing human recombinant IDO; read-out: LD50 (the source's name). The gist of the method: (§2)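 Cells (2 × 10⁵/well) incubated 8 h at 37 °C in HBSS with 80 μM L-Trp and compound titrated 0.312–80 μM or 1.56–400 μM. Supernatant was removed; the remaining cells received culture medium (Iscove, 10% FCS, amino acids) plus MTT for 3-4 h at 37 °C.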
In general terms: Tetrazolium dyes change colour on reduction, which living cells bring about.

A short description of data set [5]: Cytotoxicity against mouse P815B cells expressing mouse recombinant TDO by MTT assay. In kind it is cell-based. The following applies: for CC50: mouse, P815B cells expressing mouse recombinant TDO, read-out: LD50 (the source's name). The gist of the method:
as §2

Data set [6] in a line: Cytotoxicity against mouse P815B cells expressing mouse recombinant IDO by MTT assay. The following applies: read-out: LD50 (the source's name). It counts as cell-based. The gist of the method: as §2
Data set [7] deals with T1, Indoleamine 2,3-dioxygenase 1. Put plainly: Inhibition of human recombinant IDO expressed in HEK293 cells assessed as blockade of tryptophan degradation by HPLC. It counts as cell-based.
Data set [8] has as its system HEK293. Described as §1. In kind it is cell-based. The following applies: Homo sapiens, HEK293. In short, it runs like this:
as §2

Each structure is given as a SMILES string.

T1 sequence (P14902 whole entry): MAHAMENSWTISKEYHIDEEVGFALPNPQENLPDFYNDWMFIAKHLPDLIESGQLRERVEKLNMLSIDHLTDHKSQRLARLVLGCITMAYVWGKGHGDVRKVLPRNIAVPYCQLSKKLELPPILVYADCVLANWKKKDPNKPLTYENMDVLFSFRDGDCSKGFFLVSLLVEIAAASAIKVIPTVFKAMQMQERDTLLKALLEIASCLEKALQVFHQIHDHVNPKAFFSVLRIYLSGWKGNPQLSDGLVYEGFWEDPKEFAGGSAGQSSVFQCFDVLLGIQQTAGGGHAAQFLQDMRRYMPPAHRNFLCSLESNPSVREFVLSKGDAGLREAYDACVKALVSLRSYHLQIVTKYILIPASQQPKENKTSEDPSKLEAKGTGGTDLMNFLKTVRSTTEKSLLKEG
Chain of Indoleamine 2,3-dioxygenase 1 (Mus musculus, UniProt P28776) (P28776 whole entry): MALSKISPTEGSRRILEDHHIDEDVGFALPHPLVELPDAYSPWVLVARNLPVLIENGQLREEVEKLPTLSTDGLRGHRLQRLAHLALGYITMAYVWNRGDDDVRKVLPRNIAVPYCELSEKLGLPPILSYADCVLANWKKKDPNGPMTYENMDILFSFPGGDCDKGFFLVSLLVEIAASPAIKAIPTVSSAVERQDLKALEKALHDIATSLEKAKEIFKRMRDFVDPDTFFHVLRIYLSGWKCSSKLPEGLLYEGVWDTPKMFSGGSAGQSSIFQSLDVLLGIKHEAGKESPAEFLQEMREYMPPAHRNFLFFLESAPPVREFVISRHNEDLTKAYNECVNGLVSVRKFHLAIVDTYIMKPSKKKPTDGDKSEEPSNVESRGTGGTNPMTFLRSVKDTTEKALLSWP

With `O=C(c1ccccc1)c1cccc(O)c1`, the IC50 in data set [1] (read-out: IC50) was found to be 500 µM.

Regarding `Nc1nc(-c2ccccc2)cs1`, the half-maximal inhibitory concentration (IC50) in data set [1] (read-out: IC50) amounted to 1000 µM.

With `c1ccc(-c2cnn[nH]2)cc1`, the IC50 in data set [2] (read-out: IC50) was 5 µM; in data set [3], more than 400 µM. For the same molecule, the CC50 was more than 400 µM in data set [4], more than 400 µM in data set [5] and more than 80 µM in data set [6].

Take `Oc1ccc(O)c2ccccc12`: the IC50 in data set [3] was more than 10 µM. For the same molecule, the CC50 in data set [4] was found to be 40 µM; in data set [5], 10 µM; in data set [6], 40 µM.

On to `c1cc(-c2cnn[nH]2)ccn1`, for which the values for the IC50 result in data set [2] (p815b) and in data set [1] (read-out: IC50) were “Not Active” and 5 µM, respectively. Besides, the CC50 in data set [6] amounted to 200 µM.

Turning to `CC(C)/N=C1/C=C(C2=C/C(=N\C(C)C)c3ccccc3C2=O)C(=O)c2ccccc21`, the 50% inhibitory concentration (IC50) in data set [2] (read-out: IC50) was more than 50 µM; in data set [3], more than 50 µM; in data set [7], 25 µM; in data set [1] (read-out: IC50) it was 0.45 µM. For the same molecule, the CC50 is 50 µM in data set [4], 100 µM in data set [5] and 50 µM in data set [6].

`CCC(CC)/N=C1/C=C(C2=C/C(=N\C(CC)CC)c3ccccc3C2=O)C(=O)c2ccccc21`: the IC50 in data set [2] (read-out: IC50) was more than 200 µM; in data set [3] it was more than 50 µM; in data set [7] it was 50 µM; in data set [1] (read-out: IC50), 0.52 µM. Besides, the CC50 is more than 400 µM in data set [4], 100 µM in data set [5] and 200 µM in data set [6].

For `c1cncc(-c2c[nH]nn2)c1`, the IC50 in data set [1] (read-out: IC50) amounted to 680 µM.

`Nc1ccc(O)c2ncccc12`: the IC50 in data set [2] (read-out: IC50) was 1 µM; in data set [3], 5 µM; in data set [1] (read-out: IC50) it was 3 µM. Further, the figures for the CC50 in data set [5] and in data set [6] were 5 µM and 2.5 µM, respectively.

Take `Oc1cccc2[nH]c3ccccc3c12`: in data set [1] (read-out: IC50), the 50% inhibitory concentration (IC50) stood at 400 µM.

`CN1c2ccccc2SC1S` (centres undefined): in data set [1], the 50% inhibitory concentration (IC50) entry is “Not Active”.

Take `NC1Nc2ccccc2S1` (centres undefined): the 50% inhibitory concentration (IC50) result in data set [1] is “Not Active”.

As for `OC1Cc2ccccc2N1` (centres undefined), the IC50 result in data set [1] was “Not Active”.

Consider `CC(C)(C)Nc1ccc(O)c2ccccc12`, for which the IC50 result in data set [2] (p815b) is “Not Active”; in data set [1] (read-out: IC50), 4 µM. Also, the CC50 in data set [6] was determined as 20 µM.

On to `Nc1ccccc1Oc1ccccc1`, for which the IC50 in data set [1] (read-out: IC50) was more than 1000 µM.

For the molecule `Oc1ccc(NCc2ccccc2)c2ccccc12`, the IC50 in data set [1] (read-out: IC50) is 2.5 µM.

Turning to `NCCNc1ccc(O)c2ccccc12`, in data set [1] (read-out: IC50), the half-maximal inhibitory concentration (IC50) was 44 µM.

Consider `SC1Nc2ccccc2N1`, for which, in data set [1], the IC50 result is reported as “Not Active”.

Turning to `OC1Nc2ccccc2S1` (centres undefined), the half-inhibitory concentration (IC50) result in data set [1] is “Not Active”.

With `N[C@@H](CO)C(=O)Nc1ccc(O)c2ccccc12`, in data set [1] (read-out: IC50), the concentration for half-maximal inhibition (IC50) is 400 µM.

`OCCOc1ccc(O)c2ccccc12`: the IC50 in data set [1] (read-out: IC50) stood at 12.5 µM.

Regarding `SC1Nc2cc(Cl)ccc2S1` (centres undefined), the IC50 in data set [1] (read-out: IC50) is 50 µM.

`SC1Nc2ccccc2S1` (centres undefined): the IC50 is 20 µM in data set [2] (read-out: IC50), more than 80 µM in data set [3], 7 µM in data set [7] and 50 µM in data set [1] (read-out: IC50). In addition, the LD50 in data set [8] was more than 80 µM; in data set [5] (Mus musculus, P815B), more than 80 µM. Further, the CC50 in data set [6] is more than 80 µM.

For `CNc1ccc(O)c2ccccc12`, the IC50 in data set [1] (read-out: IC50) came to 12.5 µM.

As for `CN(C)c1ccc(O)c2ccccc12`, the half-maximal inhibitory concentration (IC50) in data set [1] (read-out: IC50) was found to be 1000 µM.

For `NCC(=O)Nc1ccc(O)c2ccccc12`, the half-maximal inhibitory concentration (IC50) in data set [1] (read-out: IC50) was 105 µM.

In the case of `Sc1nc(-c2ccccc2)cs1`, the 50% inhibitory concentration (IC50) in data set [2] (read-out: IC50) was 20 µM; in data set [3] it was more than 80 µM. Besides, the CC50 in data set [4], in data set [5] and in data set [6] was more than 80 µM each time.

For `Oc1ccc(NC2CCCCC2)c2ccccc12`, the IC50 in data set [1] (read-out: IC50) was 15 µM.

`OC1c2ccccc2-c2ccccc21`: the concentration for half-maximal inhibition (IC50) in data set [1] (read-out: IC50) is more than 1000 µM.

As for `O=C1c2ccccc2-c2ccccc21`, in data set [1] (read-out: IC50), the IC50 was more than 200 µM.

`CCNc1ccc(O)c2ncccc12`: the half-maximal inhibitory concentration (IC50) result in data set [2] (p815b) is “Not Active”; in data set [1] (read-out: IC50), 40 µM. For the same molecule, the CC50 in data set [6] turned out to be 20 µM.

Turning to `CC(C)Nc1ccc(O)c2ncccc12`, the half-maximal inhibitory concentration (IC50) entry in data set [2] (p815b) is “Not Active”; in data set [1] (read-out: IC50), 15 µM. The CC50 in data set [6] is more than 200 µM.

For the molecule `CC(C)CNc1ccc(O)c2ccccc12`, the IC50 in data set [1] (read-out: IC50) came to 25 µM.

On to `C[C@@H](N)C(=O)Nc1ccc(O)c2ccccc12`, for which, in data set [1] (read-out: IC50), the IC50 amounted to 90 µM.

`CCC(CC)Nc1ccc(O)c2ccccc12`: the IC50 in data set [1] (read-out: IC50) was 3.5 µM.

In the case of `CN(C)CSC1Nc2ccccc2S1` (centres undefined), the concentration for half-maximal inhibition (IC50) in data set [1] (read-out: IC50) was found to be 50 µM.

As to `OC1Nc2ccccc2N1`, the 50% inhibitory concentration (IC50) result in data set [1] was “Not Active”.

For the molecule `COc1ccc(N)c2ccccc12`, the IC50 in data set [1] (read-out: IC50) is 5.5 µM.

On to `CSC1Nc2ccccc2S1` (centres undefined), for which the IC50 entry in data set [1] is “Not Active”.

As to `CCCNc1ccc(O)c2ccccc12`, the IC50 entry in data set [2] (p815b) is “Not Active”; in data set [1] (read-out: IC50) it was 4.5 µM. Further, the CC50 in data set [6] worked out at 20 µM.

Regarding `C[C@H](N)C(=O)Nc1ccc(O)c2ccccc12`, in data set [1] (read-out: IC50), the IC50 is 60 µM.

For the molecule `Nc1ccc(Nc2ccccc2)cc1`, in data set [1] (read-out: IC50), the 50% inhibitory concentration (IC50) was 400 µM.

For `Nc1ccc2c(c1)SC(S)N2` (centres undefined), in data set [1], the 50% inhibitory concentration (IC50) result is recorded as “Not Active”.

On to `CN(C)CSc1nc(-c2ccccc2)cs1`, for which the IC50 in data set [1] (read-out: IC50) is more than 1000 µM.

In the case of `CCN(CC)CCNc1ccc(O)c2ccccc12`, the IC50 in data set [1] (read-out: IC50) came out at 3 µM.

On to `CC1=C/C(=N\C(C)C)c2ccccc2C1=O`, for which the IC50 in data set [2] (read-out: IC50) is 4 µM; in data set [3], 6.3 µM; in data set [7], more than 50 µM; in data set [1] (read-out: IC50), 0.2 µM. For the same molecule, the results for the CC50 in data set [4], in data set [5] and in data set [6] were 50 µM, 10 µM and 15 µM, respectively.

With `NCCCNc1ccc(O)c2ccccc12`, the IC50 in data set [1] (read-out: IC50) was found to be 5 µM.

As to `Nc1ccc(O)c2ccccc12`, the 50% inhibitory concentration (IC50) entry is “Not Active” in data set [2] (p815b) and 6 µM in data set [1] (read-out: IC50). For the same molecule, the CC50 in data set [6] worked out at 2 µM.

In the case of `O=C(Nc1ccc(O)c2ccccc12)[C@@H]1CCCN1`, in data set [1] (read-out: IC50), the 50% inhibitory concentration (IC50) amounted to 200 µM.

As to `CCNc1ccc(O)c2ccccc12`, the concentration for half-maximal inhibition (IC50) in data set [3] is more than 50 µM. Besides, the figures for the CC50 in data set [4], in data set [5] and in data set [6] were 200 µM, 50 µM and 400 µM, respectively.

Regarding `CC(C)Nc1ccc(O)c2ccccc12`, the IC50 in data set [2] (read-out: IC50) is 30 µM; in data set [3] it was more than 15 µM; in data set [7], 12.5 µM; in data set [1] (read-out: IC50), 2.5 µM. The CC50 is 100 µM in data set [4], 15 µM in data set [5] and more than 80 µM in data set [6].

In the case of `Cn1cc(C[C@H](N)C(=O)O)c2ccccc21` [(L)-1-METHYLTRYPTOPHAN], in data set [3], the IC50 is more than 400 µM. The CC50 in data set [4] is more than 400 µM; in data set [5], more than 400 µM; in data set [6] it was more than 1000 µM.

As for `O=C(c1ccccc1)c1ccccc1` [BENZOPHENONE], the half-inhibitory concentration (IC50) in data set [1] (read-out: IC50) is 1000 µM.

On to `Oc1ccc(Cl)cc1Cc1cc(Cl)ccc1O` [DICHLOROPHEN], for which the IC50 entry in data set [2] (p815b) is on record as “Not Active”. In addition, the CC50 in data set [6] is 0.2 µM.

As to `Oc1cccc2cccnc12` [OXYQUINOLINE], in data set [1] (read-out: IC50), the IC50 is 750 µM.

The record behind these values is ChEMBL document CHEMBL1156818, “Rational design of indoleamine 2,3-dioxygenase inhibitors” (J Med Chem, 2010).
